Results on 6 compounds are retold here after ChEMBL document CHEMBL1135935, “Halogenated diazirines as photolabel mimics of the inhaled haloalkane anesthetics” (J Med Chem, 2002).

A short description of test [1]: Dissociation constant for a single binding site. Summed up:
(§1)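 Bovine serum albumin (10 mg/mL) was pre-equilibrated with ~5 mCi tritiated water in 1 M GdnCl, 0.1 M NaH2PO4 pH 8.5 for ≥18 h at room temperature. Exchange-out ran with compound present. Aliquots were taken at timed intervals over ≥6 h, precipitated in ice-cold 10% TCA, filtered, and counted by scintillation. PFR came from the last 3–5 shared hydrogens. KD was derived from PFr = 1 + ([compound]/KD)^n.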

Test [2] can be described thus: (§2) Effective concentration to potentiate GABA responses. It counts as functional. A digest of the protocol: (§3)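 Stage V–VI Xenopus oocytes were defolliculated with collagenase and injected with 1–2 ng of each subunit cRNA in a 1:1 ratio. They were kept in ND96 with 50 µg/mL gentamicin at 18 °C for 3–5 days. Voltage-clamp recording was done under continuous ND96 superfusion (pH 7.5).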

The nature of test [3]: Effective concentration for tadpole immobility after 5 min (slow recovery). It is filed as functional, frog. The following applies: Amphibia, read-out: ED50 (the source's name). Summed up: (§4)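 Tadpoles were exposed to compound in pond water and scored for loss of righting reflex over 5 min. They were then moved to fresh pond water and watched for recovery, intermittently for 3 h. EC50 values are estimates within 2-fold.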

The target in the next test is Albumin (Homo sapiens, UniProt P02768). Description: Inhibitory concentration bound to tryptophan containing region of Serum albumin in fluorescence quenching. A digest of the protocol:
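Increasing compound concentrations were added from stock buffer solutions to ~2 µM human serum albumin, which has a single Trp-214. The cuvette was kept air-free. Excitation was 295 nm with emission scanning at room temperature. Fluorescence maxima were corrected for inner-filter effects, and EC50 and Hill slope were derived.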

Test [4] can be described thus: Effective concentration for tadpole immobility (less potent). It is filed as functional, frog. A digest of the protocol:
as §4

Test [5] is described as follows: Dissociation constant for a single binding site at 5 mM concentration. Summed up:
as §1

Test [6] can be described thus: as §2. It is filed as functional. A digest of the protocol: as §3
The source holds these as a separate data set.

A short description of test [7]: Effective concentration for rapid onset of reversible immobility (tadpole) at about 0.1 mM. It is filed as functional, frog. A digest of the protocol: as §4

Sequence of Albumin (P02768 whole entry): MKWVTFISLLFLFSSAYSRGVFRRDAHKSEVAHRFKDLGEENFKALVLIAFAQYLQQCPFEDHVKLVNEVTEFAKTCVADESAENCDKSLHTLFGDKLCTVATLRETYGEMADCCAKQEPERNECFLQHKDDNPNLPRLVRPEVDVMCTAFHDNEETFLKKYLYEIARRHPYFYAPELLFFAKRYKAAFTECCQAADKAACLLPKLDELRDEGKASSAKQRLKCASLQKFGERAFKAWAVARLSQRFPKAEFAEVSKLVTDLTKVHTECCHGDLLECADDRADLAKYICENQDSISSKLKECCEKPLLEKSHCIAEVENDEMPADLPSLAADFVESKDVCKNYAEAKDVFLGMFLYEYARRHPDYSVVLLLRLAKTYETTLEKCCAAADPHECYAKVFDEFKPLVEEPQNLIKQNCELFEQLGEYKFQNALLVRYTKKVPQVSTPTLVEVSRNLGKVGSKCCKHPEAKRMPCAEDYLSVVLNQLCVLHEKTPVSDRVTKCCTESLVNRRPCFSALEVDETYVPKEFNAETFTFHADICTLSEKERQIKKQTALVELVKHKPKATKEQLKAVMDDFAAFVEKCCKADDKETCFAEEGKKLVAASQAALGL

What is called Kd is the equilibrium constant for the complex coming apart. Read a high Kd as lower affinity. A word on the IC50: it is the concentration that inhibits the measured activity by half. A low value points to higher potency. Regarding `FC(Cl)C(F)(F)C1(Br)N=N1` (configuration not stated), in test [1], the Kd was 600 µM. Besides, the ED50 in test [2] amounted to 80 µM. Moreover, in test [3], the EC50 was 300 µM. Also, half-maximal inhibition on Albumin (IC50) was put at 700 µM.

The compound `FC(Cl)C(F)(F)C1(F)N=N1` (configuration not stated) registered a Kd in test [1] of 4800 µM. For the same compound, the EC50 in test [4] was 2500 µM. 2200 µM corresponded to half-maximal inhibition against Albumin (IC50).

For the compound `FC(F)(F)C1(Br)N=N1`, the Kd in test [1] amounted to 5600 µM. On Albumin, the IC50 worked out at 400 µM.

In test [5], `[N-]=[N+]=CC(F)(F)F` returned a Kd of 1300 µM. This compound also had an IC50 at Albumin of 1200 µM.

As to `FC(F)(F)C(Cl)Br` (configuration not stated) [HALOTHANE], the Kd in test [1] was 900 µM. The midpoint of inhibition against Albumin, the IC50, lay at 2900 µM.

In test [1], `FC(F)(C(Cl)Br)C1N=N1` (configuration not stated) had a Kd of 200 µM. In addition, the EC50 amounted to 50 µM in test [6] and 100 µM in test [7]. Further, at Albumin, the IC50 is 800 µM.
